Series [1] deals with T1, Glucose-dependent insulinotropic receptor (Homo sapiens, UniProt Q8TDV5).
T1 sequence (Q8TDV5 whole entry): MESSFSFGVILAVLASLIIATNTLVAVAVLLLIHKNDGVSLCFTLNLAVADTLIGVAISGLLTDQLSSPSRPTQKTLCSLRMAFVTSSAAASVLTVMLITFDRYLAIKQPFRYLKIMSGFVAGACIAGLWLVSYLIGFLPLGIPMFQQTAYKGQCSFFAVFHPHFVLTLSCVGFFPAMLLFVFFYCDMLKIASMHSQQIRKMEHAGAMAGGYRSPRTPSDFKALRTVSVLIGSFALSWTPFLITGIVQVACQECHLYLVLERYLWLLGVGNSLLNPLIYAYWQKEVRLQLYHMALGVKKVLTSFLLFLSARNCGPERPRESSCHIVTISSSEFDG
Briefly: Agonist activity at human GPR119 expressed in Flp-In-T-Rex-HEK293 cells after 30 mins by cAMP accumulation assay. In kind it is functional, cell-based. Summed up: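 Flp-In-T-Rex-HEK293 cells overexpressing human GPR119, induced with tetracycline for 24 h, plated at 5000 cells/well in D-MEM assay buffer with 1 mM IBMX and 0.01% BSA. Cells exposed to compound for 30 min at 37 °C. cAMP read by HTRF kit (HiRange). Response = stimulated minus basal cAMP. EC50 = concentration giving 50% of maximal response.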
(In general: cAMP levels reflect the balance of adenylyl cyclase and phosphodiesterase activity.)

Series [2] can be described thus: Volume of distribution at steady state in Sprague-Dawley rat at 3 mg/kg, iv. The class given is ADME, organism-based. The settings on record: in vivo, read-out: Vdss.
Series [3] in a line: Clearance in Sprague-Dawley rat at 3 mg/kg, iv. The class given is ADME, organism-based. The settings on record: in vivo.
The nature of series [4]: Permeability of the compound at pH 6.2 by PAMPA. In kind it is ADME. Conditions: read-out: permeability. A general note: The PAMPA barrier holds no transporters, so it reflects passive diffusion.
Series [5] can be described thus: AUC (0 to infinity) in Sprague-Dawley rat at 10 mg/kg, po. In kind it is ADME, organism-based. Also on record: dose 10 mg/kg, time infinity, route oral. The settings on record: in vivo.
The nature of series [6]: Half life in Sprague-Dawley rat at 3 mg/kg, iv. The class given is ADME, organism-based. The settings on record: in vivo.
Series [7] can be described thus: Drug metabolism in human liver microsomes after 15 mins. In kind it is ADME. The settings on record: read-out: Drug metabolism. Summed up: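 Compound incubated 15 min with human liver microsomes at 1 mg protein/mL; result expressed as percent metabolized.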
For orientation: Liver microsomes are vesicles of endoplasmic reticulum, rich in cytochrome P450 enzymes.

The nature of series [8]: Thermodynamic solubility of the compound in phosphate buffer at pH 6.8. In kind it is physicochemical. Conditions: read-out: Therm_solubility. In outline: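 Thermodynamic solubility measured in pH 6.8 phosphate buffer.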
Series [9] is described as follows: Oral bioavailability in Sprague-Dawley rat at 10 mg/kg. Conditions: in vivo. In kind it is ADME, organism-based.

Values after ≈ are worked out from the molar mass of the structure shown.

In general, EC50 refers to the midpoint of the concentration-response curve. Consider `CCNC(=O)c1cc(F)c(-c2cc3cnn(C4CCN(C(=O)OC(C)C)CC4)c3cn2)cc1F`, for which the response in [1] was half-maximal at 10 nM (EC50).

What is called clearance is the rate of elimination divided by the concentration. A higher clearance goes with efficient removal. By AUC(0-inf) is commonly meant total exposure, with the tail of the curve extrapolated. Read a low AUC(0-inf) as low exposure. In general, half-life refers to the time needed for the level to fall by half in the phase considered. A high value points to slow loss. A word on the bioavailability: it is dose-corrected exposure relative to a reference, in per cent. The low end stands for little systemic uptake, the high end for much systemic uptake. As to `CCc1cnc(N2CCC(n3ncc4cc(-c5ccc(S(C)(=O)=O)cc5F)ncc43)CC2)nc1`, in series [2], the Vd came to 0.537 L/kg. The compound further had a clearance in series [3] of 12.7 mL/min/kg. Also, the Papp in series [4] was 112 ×10⁻⁶ cm/s. The same compound gave an AUC(0-inf) in series [5] of 1930 ng·h/mL. A half-maximal effect in series [1] (EC50) was put at 4 nM. For the same compound, the half-life in [6] is 37 min. The metabolised at 0.25 h in series [7] was 14.3%. For the same compound, the solubility thermodynamic in series [8] worked out at 0.34 µg/mL (≈ 0.707 µM). The compound further had a bioavailability in series [9] of 12.6%.

Compound `CC(C)OC(=O)N1CCC(n2ncc3cc(-c4ccc(C(N)=O)cc4F)ncc32)CC1` came in with an EC50 in [1] of 97 nM.

As to `CC(C)CCN1CCC(n2ncc3cc(-c4ccc(S(C)(=O)=O)cc4)ncc32)CC1`, the concentration for a half-maximal effect (EC50) in series [1] was found to be 220 nM.

Compound `CC(C)COC(=O)N1CCC(n2ncc3cc(-c4ccc(S(C)(=O)=O)cc4)ncc32)CC1` had an EC50 in series [1] of 11 nM. Moreover, the metabolised at 0.25 h in [7] stood at 79.8%.

Consider `CC(C)(C)OC(=O)N1CCC(n2ncc3cc(-c4ccc(S(C)(=O)=O)cc4)ncc32)CC1`, for which, in [1], it took 20 nM to reach a half-maximal effect (EC50).

Consider `Cc1ccc(N2CCC(n3ncc4cc(-c5ccc(S(C)(=O)=O)cc5)ncc43)CC2)nc1`, for which the midpoint of the response in series [1], the EC50, lay at 30 nM. Further, the metabolised at 0.25 h in [7] worked out at 44.1%.

With `CC(C)(OC(=O)N1CCC(n2ncc3cc(-c4ccc(S(C)(=O)=O)cc4)ncc32)CC1)C(F)F`, it took 23 nM to reach a half-maximal effect in series [1] (EC50). Besides, the metabolised at 0.25 h in [7] was found to be 3.9%.

In [1], `CCc1cnc(N2CCC(n3ncc4cc(-c5cc(F)c(C(=O)NCCO)cc5F)ncc43)CC2)nc1` yielded an EC50 of 15 nM. Moreover, in series [7], the metabolised at 0.25 h came to 35.8%. The solubility thermodynamic in [8] is 0.69 µg/mL (≈ 1.36 µM).

Consider `CC(C)OC(=O)N1CCC(n2ncc3cc(Oc4cccc(S(C)(=O)=O)c4)ncc32)CC1`, for which a half-maximal effect in series [1] (EC50) was put at 266 nM.

For the compound `CCCNC(=O)c1cc(F)c(-c2cc3cnn(C4CCN(C(=O)OC(C)C)CC4)c3cn2)cc1F`, it took 14 nM to reach a half-maximal effect in [1] (EC50).

For `CC(C)OC(=O)N1CCC(n2ncc3cc(Oc4ccc(S(C)(=O)=O)cc4)ncc32)CC1`, the EC50 in [1] came to 177 nM.

In series [1], `CC(C)(C)OC(=O)N1CCC(n2ncc3cc(-c4ccc(S(C)(=O)=O)cc4)ccc32)CC1` returned an EC50 of 31 nM.

`CCc1cnc(N2CCC(n3ncc4cc(-c5ccc(S(C)(=O)=O)cc5)ncc43)CC2)nc1` gave an EC50 in [1] of 13 nM. In addition, in series [7], the metabolised at 0.25 h came to 20.3%.

For the compound `CC(C)(OC(=O)N1CCC(n2ncc3cc(-c4ccc(S(C)(=O)=O)cc4F)ncc32)CC1)C(F)F`, a half-maximal effect in series [1] (EC50) was put at 10 nM. Moreover, the metabolised at 0.25 h in series [7] stood at 2.1%. Besides, the solubility thermodynamic in series [8] was less than 0.06 µg/mL.

`CC(C)OC(=O)N1CCC(n2ncc3cc(-c4ccc(S(C)(=O)=O)cc4)ncc32)CC1` yielded an EC50 in [1] of 42 nM. Also, the metabolised at 0.25 h in series [7] came out at 24.1%. The solubility thermodynamic in series [8] stood at 0.67 µg/mL (≈ 1.51 µM).

As to `CC(C)OC(=O)N1CCC(n2ncc3cc(-c4cc(F)c(C(N)=O)cc4F)ncc32)CC1`, a half-maximal effect in series [1] (EC50) was put at 52 nM.

`CC(C)OC(=O)N1CCC(n2ncc3cc(-c4cc(F)c(C(=O)N(C)C)cc4F)ncc32)CC1` gave an EC50 in series [1] of 46 nM.

Take `CC(C)OC(=O)N1CCC(n2ncc3cc(-c4ccc(S(C)(=O)=O)cc4F)ncc32)CC1`: in [1], the EC50 was determined as 27 nM.

As to `CC(C)OC(=O)N1CCC(n2ncc3cc(-c4cc(F)c(C(=O)NCCO)cc4F)ncc32)CC1`, the EC50 in [1] came out at 92 nM.

Regarding `CC(C)(C)OC(=O)N1CCC(n2nnc3cc(-c4ccc(S(C)(=O)=O)cc4)ccc32)CC1`, in [1], a half-maximal response (EC50) required 63 nM.

`CC(C)OC(=O)N1CCC(n2ncc3cc(-c4ccc(S(C)(=O)=O)nc4)ncc32)CC1` registered an EC50 in [1] of 197 nM.

These data come from ChEMBL document CHEMBL3822424, “Design and synthesis of 1H-pyrazolo[3,4-c]pyridine derivatives as a novel structural class of potent GPR119 agonists” (Bioorg Med Chem Lett, 2016).
